Reference: ChEMBL document CHEMBL1155222, “Synthesis and anticancer activity of N-bis(trifluoromethyl)alkyl-N'-thiazolyl and N-bis(trifluoromethyl)alkyl-N'-benzothiazolyl ureas” (2009)

How the values were obtained:
Assay type in all cases: functional
EKVX = experiment: Anticancer activity against human EKVX cells after 48 hrs by sulforhodamine B assay
Method in brief: (§1)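 NCI 60-cell-line screen. Cells grown in RPMI 1640 with 5% FBS and 2 mM L-glutamine, plated at 5000–40,000 cells/well, and preincubated 24 h at 37 °C under 5% CO2. Compounds were taken from DMSO stocks and tested at five final concentrations, 10^-4 to 10^-8 M, for 48 h. Cells were TCA-fixed, stained with 0.4% SRB, and read at 515 nm. GI50, TGI and LC50 were derived as log molar values.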

SNB-75 = experiment: Anticancer activity against human SNB75 cells after 48 hrs by sulforhodamine B assay; settings: SNB-75, 48 h
Method in brief: (§2)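 NCI 60-cell-line panel; cells grown in RPMI 1640 with 5% FBS and 2 mM L-glutamine, plated at 5000–40,000 cells/well and preincubated 24 h at 37 °C, 5% CO2. Compounds came from DMSO stocks diluted in medium with gentamicin and were tested at five final concentrations, 10^-4 to 10^-8 M, for 48 h. Cells were fixed with TCA, stained with SRB and read at 515 nm. GI50, TGI and LC50 were derived as log molar values.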

MCF7 = experiment: Anticancer activity against human MCF7 cells after 48 hrs by sulforhodamine B assay; settings: MCF7, 48 h; method in brief: as §1
SF-268 = experiment: Anticancer activity against human SF268 cells after 48 hrs by sulforhodamine B assay; settings: SF-268, 48 h; method in brief: as §1
OVCAR-4 = experiment: Anticancer activity against human OVCAR4 cells after 48 hrs by sulforhodamine B assay; settings: OVCAR-4, 48 h; method in brief: as §1
HOP-62 = experiment: Anticancer activity against human HOP62 cells after 48 hrs by sulforhodamine B assay; settings: HOP-62, 48 h; method in brief: as §1
HCT-116 = experiment: Anticancer activity against human HCT116 cells after 48 hrs by sulforhodamine B assay; settings: HCT-116, 48 h; method in brief: as §1
MOLT-4 = experiment: Anticancer activity against human MOLT4 cells after 48 hrs by sulforhodamine B assay; settings: MOLT-4, 48 h; method in brief: as §1
SK-MEL-5 = experiment: Anticancer activity against human SK-MEL-5 cells after 48 hrs by sulforhodamine B assay; settings: SK-MEL-5, 48 h; method in brief: as §1
OVCAR-8 = experiment: Anticancer activity against human OVCAR8 cells after 48 hrs by sulforhodamine B assay; settings: OVCAR-8, 48 h; method in brief: as §1
OVCAR-5 = experiment: Anticancer activity against human OVCAR5 cells after 48 hrs by sulforhodamine B assay; settings: OVCAR-5, 48 h; method in brief: as §1
NCI-H226 = experiment: Anticancer activity against human NCI-H226 cells after 48 hrs by sulforhodamine B assay; settings: NCI-H226, 48 h; method in brief: as §1
DU-145 = experiment: Anticancer activity against human DU145 cells after 48 hrs by sulforhodamine B assay; settings: DU-145, 48 h; method in brief: as §1
CAKI-1 = experiment: Anticancer activity against human Caki1 cells after 48 hrs by sulforhodamine B assay; settings: CAKI-1, 48 h; method in brief: as §1
RXF 393 = experiment: Anticancer activity against human RXF393 cells after 48 hrs by sulforhodamine B assay; settings: RXF 393, 48 h; method in brief: as §1
KM12 = experiment: Anticancer activity against human KM12 cells after 48 hrs by sulforhodamine B assay; settings: KM12, 48 h; method in brief: as §1
UACC-257 = experiment: Anticancer activity against human UACC257 cells after 48 hrs by sulforhodamine B assay; settings: UACC-257, 48 h; method in brief: as §2
NCI-H522 = experiment: Anticancer activity against human NCI-H522 cells after 48 hrs by sulforhodamine B assay; settings: NCI-H522, 48 h; method in brief: as §1
HCT-15 = experiment: Anticancer activity against human HCT15 cells after 48 hrs by sulforhodamine B assay; settings: HCT-15, 48 h; method in brief: as §1
U-251 = experiment: Anticancer activity against human U251 cells after 48 hrs by sulforhodamine B assay; settings: U-251, 48 h; method in brief: as §2
SK-MEL-28 = experiment: Anticancer activity against human SK-MEL-28 cells after 48 hrs by sulforhodamine B assay; settings: SK-MEL-28, 48 h; method in brief: as §1
A549 = experiment: Anticancer activity against human A549 cells after 48 hrs by sulforhodamine B assay; settings: A549, 48 h; method in brief: as §1
K562 = experiment: Anticancer activity against human K562 cells after 48 hrs by sulforhodamine B assay; settings: K562, 48 h; method in brief: as §1
NCI-H460 = experiment: Anticancer activity against human NCI-H460 cells after 48 hrs by sulforhodamine B assay; settings: NCI-H460, 48 h; method in brief: as §1
NCI/ADR-RES = experiment: Anticancer activity against human NCI/ADR-RES cells after 48 hrs by sulforhodamine B assay; method in brief: as §1
PC-3 = experiment: Anticancer activity against human PC3 cells after 48 hrs by sulforhodamine B assay; settings: PC-3, 48 h; method in brief: as §1
UACC-62 = experiment: Anticancer activity against human UACC62 cells after 48 hrs by sulforhodamine B assay; settings: UACC-62, 48 h; method in brief: as §2
[1] = Anticancer activity against human Hs 578T cells after 48 hrs by sulforhodamine B assay; method in brief: as §1
HT-29 = experiment: Anticancer activity against human HT-29 cells after 48 hrs by sulforhodamine B assay; settings: HT-29, 48 h; method in brief: as §1
SR = experiment: Anticancer activity against human SR cells after 48 hrs by sulforhodamine B assay; method in brief: as §2
M14 = experiment: Anticancer activity against human M14 cells after 48 hrs by sulforhodamine B assay; settings: M14, 48 h; method in brief: as §1
IGROV-1 = experiment: Anticancer activity against human IGROV1 cells after 48 hrs by sulforhodamine B assay; settings: IGROV-1, 48 h; method in brief: as §1
MDA-MB-231 = experiment: Anticancer activity against human MDA-MB-231 cells after 48 hrs by sulforhodamine B assay; settings: MDA-MB-231, 48 h; method in brief: as §1
T47D = experiment: Anticancer activity against human T47D cells after 48 hrs by sulforhodamine B assay; method in brief: as §2
MDA-MB-435 = experiment: Anticancer activity against human MDA-MB-435 cells after 48 hrs by sulforhodamine B assay; settings: MDA-MB-435, 48 h; method in brief: as §1
COLO 205 = experiment: Anticancer activity against human COLO205 cells after 48 hrs by sulforhodamine B assay; settings: COLO 205, 48 h; method in brief: as §1
A498 = experiment: Anticancer activity against human A498 cells after 48 hrs by sulforhodamine B assay; settings: A498, 48 h; method in brief: as §1
Malme-3M = experiment: Anticancer activity against human MALME-3M cells after 48 hrs by sulforhodamine B assay; method in brief: as §1
MDA-N = experiment: Anticancer activity against human MDA-N cells after 48 hrs by sulforhodamine B assay; method in brief: as §1
SW-620 = experiment: Anticancer activity against human SW620 cells after 48 hrs by sulforhodamine B assay; settings: SW-620, 48 h; method in brief: as §2
SN12C = experiment: Anticancer activity against human SN12C cells after 48 hrs by sulforhodamine B assay; method in brief: as §2
UO-31 = experiment: Anticancer activity against human UO31 cells after 48 hrs by sulforhodamine B assay; settings: UO-31, 48 h; method in brief: as §2
OVCAR-3 = experiment: Anticancer activity against human OVCAR-3 cells after 48 hrs by sulforhodamine B assay; settings: OVCAR-3, 48 h; method in brief: as §1
SF-539 = experiment: Anticancer activity against human SF539 cells after 48 hrs by sulforhodamine B assay; settings: SF-539, 48 h; method in brief: as §1

Compound: CCC(NC(=O)Nc1nc2ccccc2s1)(C(F)(F)F)C(F)(F)F
- GI50 (EKVX): 17 µM
- GI50 (SNB-75): 1.45 µM
- GI50 (MCF7): 15.8 µM
- GI50 (SF-268): 17 µM
- GI50 (OVCAR-4): 18.6 µM
- GI50 (HOP-62): 17.8 µM
- GI50 (HCT-116): 18.2 µM
- GI50 (MOLT-4): 29.5 µM
- GI50 (SK-MEL-5): 17.8 µM
- GI50 (OVCAR-8): 18.2 µM
- GI50 (OVCAR-5): 19.5 µM
- GI50 (NCI-H226): 15.8 µM
- GI50 (DU-145): 18.6 µM
- GI50 (CAKI-1): 19.1 µM
- GI50 (RXF 393): 17.4 µM
- GI50 (KM12): 20.4 µM
- GI50 (UACC-257): 20 µM
- GI50 (NCI-H522): 17 µM
- GI50 (HCT-15): 17.8 µM
- GI50 (U-251): 17.4 µM
- GI50 (SK-MEL-28): 17.8 µM
- GI50 (A549): 15.8 µM
- GI50 (K562): 23.4 µM
- GI50 (NCI-H460): 21.4 µM
- GI50 (NCI/ADR-RES): 19.5 µM
- GI50 (PC-3): 18.2 µM
- GI50 (UACC-62): 15.5 µM
- GI50 [1]: 21.4 µM
- GI50 (HT-29): 19.5 µM
- GI50 (SR): 17 µM
- GI50 (M14): 18.6 µM
- GI50 (IGROV-1): 17 µM
- GI50 (MDA-MB-231): 16.2 µM
- GI50 (T47D): 15.5 µM
- GI50 (MDA-MB-435): 20 µM
- GI50 (COLO 205): 16.2 µM
- GI50 (A498): 13.5 µM
- GI50 (Malme-3M): 15.5 µM
- GI50 (MDA-N): 18.6 µM
- GI50 (SW-620): 20.9 µM
- GI50 (SN12C): 16.2 µM
- GI50 (UO-31): 4.68 µM
- GI50 (OVCAR-3): 16.6 µM
- GI50 (SF-539): 18.2 µM

Compound: O=C(Nc1nccs1)NC(C(F)(F)F)C(F)(F)F
- GI50 (EKVX): 41.7 µM
- GI50 (SNB-75): 55 µM
- GI50 (MCF7): 40.7 µM
- GI50 (SF-268): 29.5 µM
- GI50 (OVCAR-4): 39.8 µM
- GI50 (HOP-62): > 100 µM
- GI50 (HCT-116): 38 µM
- GI50 (MOLT-4): 40.7 µM
- GI50 (SK-MEL-5): 38.9 µM
- GI50 (OVCAR-8): 39.8 µM
- GI50 (OVCAR-5): 91.2 µM
- GI50 (NCI-H226): 57.5 µM
- GI50 (DU-145): 63.1 µM
- GI50 (CAKI-1): 55 µM
- GI50 (RXF 393): 77.6 µM
- GI50 (KM12): 39.8 µM
- GI50 (UACC-257): 35.5 µM
- GI50 (NCI-H522): 23.4 µM
- GI50 (HCT-15): 66.1 µM
- GI50 (U-251): 33.9 µM
- GI50 (SK-MEL-28): > 100 µM
- GI50 (A549): 60.3 µM
- GI50 (K562): 36.3 µM
- GI50 (NCI-H460): 34.7 µM
- GI50 (NCI/ADR-RES): 33.1 µM
- GI50 (PC-3): 38 µM
- GI50 (UACC-62): 63.1 µM
- GI50 [1]: 22.4 µM
- GI50 (HT-29): 91.2 µM
- GI50 (SR): 24 µM
- GI50 (M14): > 100 µM
- GI50 (IGROV-1): 95.5 µM
- GI50 (MDA-MB-231): 58.9 µM
- GI50 (T47D): 45.7 µM
- GI50 (MDA-MB-435): 79.4 µM
- GI50 (COLO 205): 52.5 µM
- GI50 (A498): 95.5 µM
- GI50 (Malme-3M): 29.5 µM
- GI50 (MDA-N): > 100 µM
- GI50 (SW-620): > 100 µM
- GI50 (SN12C): 43.7 µM
- GI50 (UO-31): 35.5 µM
- GI50 (OVCAR-3): 42.7 µM
- GI50 (SF-539): > 100 µM
